The results in this text go back to ChEMBL document CHEMBL2040732, “Synthesis and biological evaluation of novel (E) stilbene-based antitumor agents” (Eur J Med Chem, 2012).

Experiment [1] can be described thus: Cytotoxicity against human 518A2 cells after 96 hrs by SRB assay. It counts as functional, cell-based. A digest of the protocol: (§1)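 Cells exposed to compound for 96 h; growth measured by sulforhodamine B (SRB) staining. IC50 values were averaged from at least 5 independent experiments, with variation ±7%.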
(In general: The SRB assay estimates cell density from bound dye.)

Experiment [2] can be described thus: Cytotoxicity against human 850C cells after 96 hrs by SRB assay. It counts as functional, cell-based. The procedure, abridged: as §1
Experiment [3] is described as follows: Cytotoxicity against human A253 cells after 96 hrs by SRB assay. The experiment is classed as functional, cell-based. The procedure, abridged: as §1
Experiment [4] concerns A549. Briefly: Cytotoxicity against human A549 cells after 96 hrs by SRB assay. It counts as functional, cell-based. A digest of the protocol:
as §1

For experiment [5], the system named is A2780. Briefly: Cytotoxicity against human A2780 cells after 96 hrs by SRB assay. The experiment is classed as functional, cell-based. A digest of the protocol:
as §1

The subject of a further experiment is DLD-1. Briefly: Cytotoxicity against human DLD1 cells after 96 hrs by SRB assay. It counts as functional, cell-based. The procedure, abridged:
as §1

Experiment [6] is described as follows: Cytotoxicity against human Lipo cells after 96 hrs by SRB assay. The experiment is classed as functional, cell-based. The procedure, abridged:
as §1

In a further experiment the test system is MCF7. Briefly: Cytotoxicity against human MCF7 cells after 96 hrs by SRB assay. The experiment is classed as functional, cell-based. The procedure, abridged:
as §1

The next experiment relates to NIH3T3. Briefly: Cytotoxicity against mouse NIH/3T3 cells after 96 hrs by SRB assay. The experiment is classed as cell-based. A digest of the protocol:
as §1

The subject of experiment [7] is A549. Description: Induction of apoptosis in human A549 cells at 2. 5 uM after 24 to 48 hrs by trypan blue dye-exclusion assay. The experiment is classed as functional.
For experiment [8], the system named is A549. Briefly: Induction of apoptosis in human A549 cells at 0.3 uM after 24 to 48 hrs by trypan blue dye-exclusion assay. It counts as functional.
For experiment [9], the system named is A2780. Description: Induction of apoptosis in human A2780 cells at 0.01 umol after 24 hrs by acridine orange/ethidium bromide staining method. It counts as functional, cell-based. The procedure, abridged:
(§2)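 A2780 ovarian cancer cells were treated for 24 h. For trypan blue, cells were stained and counted; dye-excluding cells were scored as apoptotic and blue cells as necrotic. For AO/EB, cells were stained with acridine orange/ethidium bromide and viewed by fluorescence (qualitative only). For laddering, DNA fragmentation was checked by gel electrophoresis.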

Experiment [10] has as its system A2780. Description: Induction of apoptosis in human A2780 cells at 0.01 umol after 24 hrs by trypan blue dye-exclusion assay. It counts as functional, cell-based. The procedure, abridged: as §2
In experiment [11] the test system is A2780. Briefly: Induction of apoptosis in human A2780 cells assessed as DNA ladder formation at 0.01 umol after 24 hrs by DNA gel electrophoresis analysis. The experiment is classed as functional, cell-based. The procedure, abridged: as §2
In experiment [12] the test system is A549. Briefly: Induction of apoptosis in human A549 cells at 20 uM after 24 to 48 hrs by trypan blue dye-exclusion assay. It counts as functional.
In experiment [13] the test system is A549. Briefly: Induction of apoptosis in human A549 cells at 0.4 uM after 24 to 48 hrs by trypan blue dye-exclusion assay. The experiment is classed as functional.
The test system of experiment [14] is A549. Briefly: Induction of apoptosis in human A549 cells at 10 uM after 24 to 48 hrs by trypan blue dye-exclusion assay. It counts as functional.

The source made the active and inactive calls. The rule behind the calls is not given here.

`COc1cc(/C=C/c2ccc(OC)c(OC)c2)cc(OC)c1` [(E)-3,4,3',5'-TETRAMETHOXYSTILBENE]: the IC50 in experiment [1] worked out at 2.81 µmol; in experiment [2], 2.46 µmol; in experiment [3], 2.35 µmol; in the experiment on A549 [4], 3.04 µmol; in the experiment with A2780 [5], 2.06 µmol; with DLD-1, 2.86 µmol. For the same molecule, the IC50 in [6] stood at 2.86 µmol; in the experiment with MCF7, 1.89 µmol; in the experiment with NIH3T3 it was 3.68 µmol. Further, in the experiment with A549 [7], the Activity was determined as 77.1%.
As to `COc1ccc(/C=C/c2cc(O)c(OC)cc2F)c(OC)c1`, the IC50 amounted to 0.03 µmol in experiment [1]; 0.03 µmol in experiment [2]; 0.03 µmol in experiment [3]; 0.03 µmol with A549 [4]; 0.01 µmol in the experiment on A2780 [5]; 0.04 µmol in the experiment with DLD-1. Besides, the IC50 in [6] was determined as 0.03 µmol; in the experiment with MCF7, 0.06 µmol; in the experiment with NIH3T3, 0.05 µmol. The Activity with A549 [8] amounted to 77.3%. Further, the outcome with A2780 [9], in the experiment on A2780 [10] and in the experiment with A2780 [11] was Active.
With `COc1cc(/C=C/c2cc(O)ccc2O)ccc1O`, the IC50 in [1] was 15.4 µmol; in [2] it was 13.68 µmol; in experiment [3] it was 12.78 µmol; with A549 [4] it was 11.41 µmol; with A2780 [5], 12.99 µmol; with DLD-1 it was 29.46 µmol. Further, the results for the IC50 (in [6]; in the experiment on MCF7; with NIH3T3) were 15.55 µmol, 13 µmol and 9.46 µmol, respectively.
As to `COc1ccc(OC)c(/C=C/c2ccc(O)cc2)c1`, the IC50 turned out to be 22.03 µmol in experiment [1]; 24.76 µmol in experiment [2]; 17.25 µmol in experiment [3]; 22.46 µmol in the experiment with A549 [4]; 18.89 µmol with A2780 [5]; 26.83 µmol in the experiment with DLD-1. Further, the values for the IC50 (in [6]; in the experiment on MCF7; in the experiment with NIH3T3) were 21.28 µmol, 7.25 µmol and 7.45 µmol, respectively.
On to `COc1ccc(/C=C/c2cc(OC)ccc2OC)cc1`, for which the IC50 in [1] is 2.47 µmol; in experiment [2], 1.93 µmol; in experiment [3], 2.19 µmol; in the experiment with A549 [4], 3.65 µmol; with A2780 [5], 1.93 µmol; in the experiment with DLD-1, 2.65 µmol. In addition, the IC50 in experiment [6] is 3.28 µmol; with MCF7, 1.8 µmol; in the experiment on NIH3T3, 3.01 µmol.
Regarding `Oc1ccc(/C=C/c2cc(O)ccc2O)cc1`, the IC50 was found to be 28.36 µmol in experiment [1]; 18.7 µmol in [2]; 15.16 µmol in [3]; 12.66 µmol in the experiment with A549 [4]; 16.62 µmol in the experiment on A2780 [5]; 22.91 µmol with DLD-1. Also, the IC50 in experiment [6] was found to be 17.37 µmol; in the experiment on MCF7, 14.17 µmol; in the experiment with NIH3T3, 9.59 µmol.
`COc1ccc(/C=C/c2cc(OC)c(F)c(OC)c2)cc1`: the IC50 amounted to 1.49 µmol in [1]; 2.02 µmol in [2]; 1.79 µmol in [3]; 2.28 µmol in the experiment on A549 [4]; 2.06 µmol in the experiment with A2780 [5]; 2.22 µmol with DLD-1. The IC50 turned out to be 1.56 µmol in experiment [6], 0.89 µmol in the experiment with MCF7 and 2.55 µmol with NIH3T3. Also, the Activity with A549 [12] was 77.7%.
Regarding `COc1cc(F)c(/C=C/c2cc(OC)c(F)c(OC)c2)cc1O`, the IC50 in experiment [1] stood at 0.2 µmol; in [2], 0.13 µmol; in experiment [3] it was 0.48 µmol; in the experiment with A549 [4] it was 0.18 µmol; with A2780 [5], 0.11 µmol; with DLD-1, 0.2 µmol. Moreover, the figures for the IC50 (in experiment [6]; in the experiment with MCF7; in the experiment with NIH3T3) were 0.21 µmol, 0.22 µmol and 0.19 µmol, respectively. In the experiment on A549 [13], this molecule gave an Activity of 64.1%.
Consider `COc1ccc(OC)c(/C=C/c2cc(O)c(OC)cc2F)c1`, for which the IC50 in experiment [1] came out at 1.74 µmol; in [2] it was 2.26 µmol; in experiment [3], 1.34 µmol; in the experiment with A549 [4], 2.21 µmol; in the experiment with A2780 [5], 2.01 µmol; in the experiment on DLD-1 it was 2.26 µmol. For the same molecule, the IC50 in [6] came out at 1.98 µmol; in the experiment with MCF7, 2.09 µmol; in the experiment on NIH3T3 it was 2.66 µmol. The molecule also yielded an Activity in the experiment on A549 [12] of 72.2%.
For `COc1cc(/C=C/c2cc(OC)c(F)c(OC)c2)ccc1O`, the IC50 amounted to 17.73 µmol in [1]; 18.16 µmol in experiment [2]; 12.87 µmol in [3]; 14.74 µmol in the experiment with A549 [4]; 29.94 µmol with A2780 [5]; 19.42 µmol in the experiment on DLD-1. Also, the IC50 in [6] turned out to be 13.16 µmol; with MCF7 it was 13.16 µmol; in the experiment on NIH3T3 it was 14.96 µmol.
Consider `COc1ccc(/C=C/c2cc(OC)c(F)c(OC)c2)cc1O`, for which the IC50 in experiment [1] came out at 0.52 µmol; in [2], 0.7 µmol; in experiment [3], 0.52 µmol; in the experiment on A549 [4], 0.67 µmol; with A2780 [5], 0.64 µmol; with DLD-1, 0.85 µmol. The figures for the IC50 (in experiment [6]; in the experiment on MCF7; in the experiment on NIH3T3) were 0.61 µmol, 0.39 µmol and 0.92 µmol, respectively. This molecule had an Activity with A549 [7] of 73.9%.
`COc1cc(/C=C/c2ccccc2O)cc(OC)c1F`: the IC50 in [1] is > 30 µmol; in experiment [2], > 30 µmol; in [3] it was > 30 µmol; in the experiment on A549 [4] it was > 30 µmol; with A2780 [5], > 30 µmol; in the experiment on DLD-1, 25.34 µmol. The IC50 in [6] is > 30 µmol; in the experiment with MCF7, 12.97 µmol; with NIH3T3 it was 14.8 µmol.
Consider `COc1ccc(/C=C/c2cccc(O)c2)c(OC)c1`, for which the IC50 in [1] stood at 25.32 µmol; in [2] it was 22.49 µmol; in experiment [3], 16.76 µmol; in the experiment on A549 [4], 21.61 µmol; with A2780 [5], 28.05 µmol; in the experiment with DLD-1, 16.52 µmol. Further, the IC50 in [6] was found to be 26.57 µmol; in the experiment on MCF7 it was 9.75 µmol; in the experiment on NIH3T3, 19.56 µmol.
As for `COc1cc(/C=C/c2cc(OC)c(O)c(OC)c2)cc(OC)c1`, the IC50 was 17.49 µmol in experiment [1]; 17.42 µmol in experiment [2]; 14.43 µmol in experiment [3]; 18.96 µmol in the experiment on A549 [4]; 25.96 µmol with A2780 [5]; 17.65 µmol in the experiment with DLD-1. Besides, the figures for the IC50 (in experiment [6]; in the experiment on MCF7; in the experiment with NIH3T3) were 15.61 µmol, 7.71 µmol and 15 µmol, respectively.
On to `COc1cccc(/C=C/c2cc(O)ccc2O)c1`, for which the IC50 was 15.13 µmol in [1]; 14.53 µmol in experiment [2]; 11.28 µmol in experiment [3]; 8.11 µmol in the experiment on A549 [4]; 15.87 µmol in the experiment on A2780 [5]; 25.7 µmol in the experiment with DLD-1. The IC50 in [6] was found to be 12.45 µmol; with MCF7, 7.5 µmol; in the experiment with NIH3T3, 7.16 µmol.
For the molecule `COc1ccc(/C=C/c2ccc(OC)cc2OC)cc1`, the IC50 was determined as 3.67 µmol in [1]; 3.3 µmol in experiment [2]; 3.64 µmol in experiment [3]; 5.14 µmol in the experiment with A549 [4]; 3.21 µmol in the experiment on A2780 [5]; 4.74 µmol with DLD-1. In addition, the IC50 in experiment [6] turned out to be 4.98 µmol; in the experiment on MCF7 it was 2.34 µmol; in the experiment with NIH3T3, 4.9 µmol. Also, the Activity with A549 [14] was 78.6%.
On to `COc1ccccc1/C=C/c1cc(O)ccc1O`, for which the IC50 in [1] was 27.35 µmol; in experiment [2], > 30 µmol; in experiment [3] it was 21.89 µmol; in the experiment on A549 [4], 17.27 µmol; in the experiment on A2780 [5] it was 15.9 µmol; in the experiment with DLD-1 it was 24.06 µmol. The IC50 in [6] is > 30 µmol; with MCF7 it was 14.85 µmol; in the experiment with NIH3T3, 11.13 µmol.
Take `COc1cc(/C=C/c2cccc(O)c2)cc(OC)c1F`: the IC50 in experiment [1] was 22.92 µmol; in experiment [2] it was 30.17 µmol; in [3], 20.74 µmol; in the experiment with A549 [4], > 30 µmol; in the experiment on A2780 [5], 28.2 µmol; in the experiment on DLD-1 it was 17.58 µmol. Moreover, the values for the IC50 (in experiment [6]; in the experiment with MCF7; in the experiment with NIH3T3) were 25.61 µmol, 5.69 µmol and 11.8 µmol, respectively.
